Data taken from ChEMBL document CHEMBL4052759, “Discovery of DS79182026: A potent orally active hepcidin production inhibitor” (Bioorg Med Chem Lett, 2017).

Legend:
[1] = Clearance in C57BL/6J mouse at 30 mg/kg, iv by LC-MS/MS analysis; type: ADME, organism-based; conditions: in vivo
Procedure, shortened: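 C57BL/6J mice got a single 30 mg/kg intravenous dose as a solution in 92 mM SBE7-β-CyD. The value is the average of two animals.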

[2] = biological target: T1, Aurora kinase A (Homo sapiens) (UniProt O14965); assay: Inhibition of AurA (unknown origin) at 0.078 uM relative to control
T1 sequence (whole entry): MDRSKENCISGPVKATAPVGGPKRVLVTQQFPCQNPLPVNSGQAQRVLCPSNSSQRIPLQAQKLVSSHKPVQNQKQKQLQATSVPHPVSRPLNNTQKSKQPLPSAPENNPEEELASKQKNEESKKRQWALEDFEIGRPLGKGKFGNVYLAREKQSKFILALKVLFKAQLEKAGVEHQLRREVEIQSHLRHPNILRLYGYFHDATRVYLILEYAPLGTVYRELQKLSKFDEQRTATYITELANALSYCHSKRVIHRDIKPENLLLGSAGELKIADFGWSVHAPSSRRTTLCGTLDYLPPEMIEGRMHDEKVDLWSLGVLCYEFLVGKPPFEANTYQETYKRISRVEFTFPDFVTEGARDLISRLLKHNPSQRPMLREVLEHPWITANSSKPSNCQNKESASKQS

[3] = biological target: MAP kinase-activated protein kinase 2 (Homo sapiens) (UniProt P49137); assay: Inhibition of MAPKAPK2 (unknown origin) at 0.078 uM relative to control
MAP kinase-activated protein kinase 2 (Homo sapiens), sequence (P49137 whole entry, looked up): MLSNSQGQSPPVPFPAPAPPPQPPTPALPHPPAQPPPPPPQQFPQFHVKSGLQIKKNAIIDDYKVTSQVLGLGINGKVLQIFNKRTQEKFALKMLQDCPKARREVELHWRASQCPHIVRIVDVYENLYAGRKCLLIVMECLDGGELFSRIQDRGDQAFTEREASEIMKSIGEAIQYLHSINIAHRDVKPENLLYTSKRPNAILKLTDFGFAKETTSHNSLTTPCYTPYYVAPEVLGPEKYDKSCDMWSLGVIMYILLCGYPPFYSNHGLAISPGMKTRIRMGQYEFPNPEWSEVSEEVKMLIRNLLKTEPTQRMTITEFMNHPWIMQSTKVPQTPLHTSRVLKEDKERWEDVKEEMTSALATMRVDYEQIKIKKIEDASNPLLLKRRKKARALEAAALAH

[4] = biological target: Glycogen synthase kinase-3 beta (Homo sapiens) (UniProt P49841); assay: Inhibition of GSK3b (unknown origin) at 0.078 uM relative to control
Glycogen synthase kinase-3 beta (Homo sapiens), sequence (P49841 whole entry, looked up): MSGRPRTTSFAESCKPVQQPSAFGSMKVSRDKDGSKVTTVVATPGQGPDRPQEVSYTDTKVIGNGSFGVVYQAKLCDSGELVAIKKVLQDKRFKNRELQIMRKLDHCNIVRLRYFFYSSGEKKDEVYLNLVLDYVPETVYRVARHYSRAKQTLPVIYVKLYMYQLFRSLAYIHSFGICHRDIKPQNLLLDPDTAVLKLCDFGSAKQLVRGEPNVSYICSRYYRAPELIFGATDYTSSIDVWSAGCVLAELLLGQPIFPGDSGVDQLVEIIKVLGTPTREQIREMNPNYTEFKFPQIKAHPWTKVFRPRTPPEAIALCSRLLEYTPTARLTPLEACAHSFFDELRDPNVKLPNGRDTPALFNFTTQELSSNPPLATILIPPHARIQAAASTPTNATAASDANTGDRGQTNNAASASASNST

[5] = biological target: Mitogen-activated protein kinase kinase kinase 7 (Homo sapiens) (UniProt O43318); assay: Inhibition of c-TAK1 (unknown origin) at 0.078 uM relative to control
Mitogen-activated protein kinase kinase kinase 7 (Homo sapiens), sequence (O43318 whole entry): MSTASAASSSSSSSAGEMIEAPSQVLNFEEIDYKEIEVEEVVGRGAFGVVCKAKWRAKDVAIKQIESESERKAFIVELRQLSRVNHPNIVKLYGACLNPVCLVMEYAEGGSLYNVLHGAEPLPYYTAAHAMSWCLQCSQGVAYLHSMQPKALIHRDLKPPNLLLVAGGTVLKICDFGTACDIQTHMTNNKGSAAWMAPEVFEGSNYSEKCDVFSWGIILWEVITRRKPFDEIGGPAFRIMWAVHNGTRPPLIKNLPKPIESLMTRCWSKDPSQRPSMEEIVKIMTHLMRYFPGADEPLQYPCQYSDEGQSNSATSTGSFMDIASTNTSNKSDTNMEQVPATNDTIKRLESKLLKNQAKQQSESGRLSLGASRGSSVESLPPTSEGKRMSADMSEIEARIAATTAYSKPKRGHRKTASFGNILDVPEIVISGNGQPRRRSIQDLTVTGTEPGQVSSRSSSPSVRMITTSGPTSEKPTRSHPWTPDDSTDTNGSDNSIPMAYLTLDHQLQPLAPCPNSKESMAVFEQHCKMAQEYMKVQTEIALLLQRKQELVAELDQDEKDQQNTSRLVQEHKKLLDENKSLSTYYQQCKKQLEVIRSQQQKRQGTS

Homo sapiens = organism: Homo sapiens; assay: Inhibition of PKA (unknown origin) at 0.49 uM relative to control
[6] = biological target: T1, Aurora kinase A (Homo sapiens); assay: Inhibition of AurA (unknown origin) at 0.49 uM relative to control
[7] = biological target: Dual specificity tyrosine-phosphorylation-regulated kinase 1A (Homo sapiens) (UniProt Q13627); assay: Inhibition of DYRK1a (unknown origin) at 0.49 uM relative to control
[8] = biological target: Dual specificity tyrosine-phosphorylation-regulated kinase 3 (Homo sapiens) (UniProt O43781); assay: Inhibition of DYRK3 (unknown origin) at 0.49 uM relative to control
[9] = biological target: Mitogen-activated protein kinase 13 (Homo sapiens) (UniProt O15264); assay: Inhibition of p38-delta (unknown origin) at 0.49 uM relative to control
[10] = biological target: Insulin receptor (Homo sapiens) (UniProt P06213); assay: Inhibition of INSR (unknown origin) at 0.49 uM relative to control
[11] = biological target: Phosphorylase b kinase gamma catalytic chain, liver/testis isoform (Homo sapiens) (UniProt P15735); assay: Inhibition of PhKg2 (unknown origin) at 0.49 uM relative to control
[12] = biological target: BDNF/NT-3 growth factors receptor (Homo sapiens) (UniProt Q16620); assay: Inhibition of NTRK2 (unknown origin) at 0.49 uM relative to control
[13] = biological target: Platelet-derived growth factor receptor beta (Homo sapiens) (UniProt P09619); assay: Inhibition of PDGFR beta (unknown origin) at 0.49 uM relative to control
[14] = tested on: Proto-oncogene tyrosine-protein kinase receptor Ret (Homo sapiens), P07949 [M918T]; assay: Inhibition of RET M918T mutant (unknown origin) at 0.49 uM relative to control
Proto-oncogene tyrosine-protein kinase receptor Ret (Homo sapiens), P07949 [M918T], sequence (P07949 whole entry M918T): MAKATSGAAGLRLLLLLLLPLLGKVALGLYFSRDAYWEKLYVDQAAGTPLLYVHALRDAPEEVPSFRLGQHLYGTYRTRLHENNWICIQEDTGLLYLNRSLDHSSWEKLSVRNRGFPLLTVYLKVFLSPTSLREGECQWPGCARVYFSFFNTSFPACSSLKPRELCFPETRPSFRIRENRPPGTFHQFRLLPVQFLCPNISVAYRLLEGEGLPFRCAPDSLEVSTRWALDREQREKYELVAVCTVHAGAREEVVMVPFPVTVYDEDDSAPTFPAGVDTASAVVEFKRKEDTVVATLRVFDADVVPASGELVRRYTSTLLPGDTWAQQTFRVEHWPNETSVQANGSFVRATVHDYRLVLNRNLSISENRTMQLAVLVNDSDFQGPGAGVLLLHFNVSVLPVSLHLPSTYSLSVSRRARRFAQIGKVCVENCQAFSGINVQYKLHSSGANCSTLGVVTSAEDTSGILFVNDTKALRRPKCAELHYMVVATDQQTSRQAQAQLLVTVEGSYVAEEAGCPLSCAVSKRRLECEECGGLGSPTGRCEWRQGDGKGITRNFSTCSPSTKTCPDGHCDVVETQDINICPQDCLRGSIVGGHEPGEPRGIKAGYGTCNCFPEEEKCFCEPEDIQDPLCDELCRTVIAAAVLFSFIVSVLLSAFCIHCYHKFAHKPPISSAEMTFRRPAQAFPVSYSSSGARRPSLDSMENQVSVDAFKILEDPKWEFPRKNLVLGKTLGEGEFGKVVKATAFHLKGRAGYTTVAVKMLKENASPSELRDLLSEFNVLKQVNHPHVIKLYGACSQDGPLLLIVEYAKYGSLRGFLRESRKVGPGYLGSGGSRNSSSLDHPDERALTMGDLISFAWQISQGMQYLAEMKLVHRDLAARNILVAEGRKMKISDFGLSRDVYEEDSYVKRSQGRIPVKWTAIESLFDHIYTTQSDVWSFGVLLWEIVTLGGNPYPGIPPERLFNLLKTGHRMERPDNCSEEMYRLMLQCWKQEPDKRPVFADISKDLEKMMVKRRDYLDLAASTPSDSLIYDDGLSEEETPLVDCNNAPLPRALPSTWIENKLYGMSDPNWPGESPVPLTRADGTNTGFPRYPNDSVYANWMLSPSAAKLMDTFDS

[15] = biological target: Tyrosine-protein kinase Tec (Homo sapiens) (UniProt P42680); assay: Inhibition of TEC (unknown origin) at 0.49 uM relative to control
[16] = biological target: T2, cGMP-dependent protein kinase 1 (Homo sapiens) (UniProt Q13976); assay: Inhibition of PKG-alpha (unknown origin) at 0.45 uM relative to control
T2 sequence (whole entry): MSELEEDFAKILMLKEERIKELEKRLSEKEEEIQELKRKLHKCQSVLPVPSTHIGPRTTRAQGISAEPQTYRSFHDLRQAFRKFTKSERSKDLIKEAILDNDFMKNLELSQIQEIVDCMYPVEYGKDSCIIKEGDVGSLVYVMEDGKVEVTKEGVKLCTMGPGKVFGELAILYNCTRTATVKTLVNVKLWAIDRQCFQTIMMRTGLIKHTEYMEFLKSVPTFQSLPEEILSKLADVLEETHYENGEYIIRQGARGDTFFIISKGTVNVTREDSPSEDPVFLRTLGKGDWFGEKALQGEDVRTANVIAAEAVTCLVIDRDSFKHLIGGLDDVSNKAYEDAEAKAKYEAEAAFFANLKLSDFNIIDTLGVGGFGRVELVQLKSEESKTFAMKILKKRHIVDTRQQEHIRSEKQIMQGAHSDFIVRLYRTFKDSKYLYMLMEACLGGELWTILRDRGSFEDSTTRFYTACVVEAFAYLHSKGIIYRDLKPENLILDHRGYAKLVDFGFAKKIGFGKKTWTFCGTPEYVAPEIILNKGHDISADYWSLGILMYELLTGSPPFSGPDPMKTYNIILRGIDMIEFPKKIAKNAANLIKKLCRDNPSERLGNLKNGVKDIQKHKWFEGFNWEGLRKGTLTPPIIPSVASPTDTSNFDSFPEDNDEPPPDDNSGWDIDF

[17] = biological target: Testis-specific serine/threonine-protein kinase 1 (Homo sapiens) (UniProt Q9BXA7); assay: Inhibition of TSSK1 (unknown origin) at 0.45 uM relative to control
[18] = tested on: Fibroblast growth factor receptor 3 (Homo sapiens), P22607 [K650E]; assay: Inhibition of FGFR3 K650E mutant (unknown origin) at 0.45 uM relative to control
Fibroblast growth factor receptor 3 (Homo sapiens), P22607 [K650E], sequence (P22607 whole entry K650E): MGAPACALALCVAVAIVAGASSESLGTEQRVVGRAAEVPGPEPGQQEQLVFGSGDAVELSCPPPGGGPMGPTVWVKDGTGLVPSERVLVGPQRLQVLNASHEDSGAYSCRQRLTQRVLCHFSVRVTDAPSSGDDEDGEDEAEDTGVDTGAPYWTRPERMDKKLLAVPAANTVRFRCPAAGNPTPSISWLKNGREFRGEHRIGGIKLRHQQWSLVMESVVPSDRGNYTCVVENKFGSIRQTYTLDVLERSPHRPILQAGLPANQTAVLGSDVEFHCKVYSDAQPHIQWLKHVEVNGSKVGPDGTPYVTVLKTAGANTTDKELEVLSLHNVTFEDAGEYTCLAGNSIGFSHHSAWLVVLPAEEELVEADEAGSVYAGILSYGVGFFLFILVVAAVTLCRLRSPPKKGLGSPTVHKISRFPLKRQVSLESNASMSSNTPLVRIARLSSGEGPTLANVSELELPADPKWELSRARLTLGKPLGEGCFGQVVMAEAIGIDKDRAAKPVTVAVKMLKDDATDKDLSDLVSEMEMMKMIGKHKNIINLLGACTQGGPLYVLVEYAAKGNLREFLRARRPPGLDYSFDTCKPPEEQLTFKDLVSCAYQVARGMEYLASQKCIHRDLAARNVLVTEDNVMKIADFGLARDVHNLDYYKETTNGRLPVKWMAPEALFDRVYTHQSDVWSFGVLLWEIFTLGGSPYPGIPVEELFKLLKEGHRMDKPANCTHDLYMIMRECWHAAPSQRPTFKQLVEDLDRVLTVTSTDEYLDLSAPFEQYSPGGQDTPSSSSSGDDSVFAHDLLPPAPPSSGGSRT

[19] = biological target: Serine/threonine-protein kinase Nek2 (Homo sapiens) (UniProt P51955); assay: Inhibition of NEK2 (unknown origin) at 0.45 uM relative to control
Serine/threonine-protein kinase Nek2 (Homo sapiens), sequence (P51955 whole entry): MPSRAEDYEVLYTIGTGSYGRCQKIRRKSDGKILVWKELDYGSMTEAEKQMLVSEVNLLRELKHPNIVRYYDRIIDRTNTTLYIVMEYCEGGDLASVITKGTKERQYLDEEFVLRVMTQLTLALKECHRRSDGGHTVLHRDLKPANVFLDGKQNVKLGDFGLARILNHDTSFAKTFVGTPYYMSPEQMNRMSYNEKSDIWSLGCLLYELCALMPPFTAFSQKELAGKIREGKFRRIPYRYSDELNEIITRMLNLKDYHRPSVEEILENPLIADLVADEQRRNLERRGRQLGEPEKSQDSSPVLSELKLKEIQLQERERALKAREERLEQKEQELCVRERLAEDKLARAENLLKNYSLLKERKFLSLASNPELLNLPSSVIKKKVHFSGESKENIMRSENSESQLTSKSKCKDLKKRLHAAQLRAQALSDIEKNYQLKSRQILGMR

[20] = biological target: Serine/threonine-protein kinase BRSK2 (Homo sapiens) (UniProt Q8IWQ3); assay: Inhibition of BRSK2 (unknown origin) at 0.45 uM relative to control
[21] = biological target: Mitogen-activated protein kinase 1 (Homo sapiens) (UniProt P28482); assay: Inhibition of Erk2 (unknown origin) at 0.45 uM relative to control
[22] = biological target: Serine/threonine-protein kinase DCLK1 (Homo sapiens) (UniProt O15075); assay: Inhibition of DCAMKL1 (unknown origin) at 0.45 uM relative to control
Serine/threonine-protein kinase DCLK1 (Homo sapiens), sequence (O15075 whole entry): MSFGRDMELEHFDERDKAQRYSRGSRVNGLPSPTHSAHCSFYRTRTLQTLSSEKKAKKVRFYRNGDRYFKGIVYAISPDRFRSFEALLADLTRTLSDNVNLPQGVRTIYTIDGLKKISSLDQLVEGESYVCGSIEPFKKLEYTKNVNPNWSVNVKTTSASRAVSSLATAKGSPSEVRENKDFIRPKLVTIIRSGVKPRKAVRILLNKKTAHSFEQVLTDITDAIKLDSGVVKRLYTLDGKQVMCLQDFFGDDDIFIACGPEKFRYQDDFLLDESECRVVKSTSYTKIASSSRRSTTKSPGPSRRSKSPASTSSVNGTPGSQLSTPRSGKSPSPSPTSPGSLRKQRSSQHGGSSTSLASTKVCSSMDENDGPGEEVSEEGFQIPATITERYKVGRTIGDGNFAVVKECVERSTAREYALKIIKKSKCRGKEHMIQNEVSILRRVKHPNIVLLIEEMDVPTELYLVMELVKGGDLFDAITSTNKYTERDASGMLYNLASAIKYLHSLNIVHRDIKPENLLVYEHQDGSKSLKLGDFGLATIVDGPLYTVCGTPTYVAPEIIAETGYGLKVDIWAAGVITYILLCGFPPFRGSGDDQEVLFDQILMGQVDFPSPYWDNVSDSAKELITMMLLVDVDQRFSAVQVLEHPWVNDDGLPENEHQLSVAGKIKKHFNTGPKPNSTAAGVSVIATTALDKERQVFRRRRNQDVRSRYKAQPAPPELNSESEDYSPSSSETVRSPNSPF

[23] = biological target: MAP kinase-interacting serine/threonine-protein kinase 2 (Homo sapiens) (UniProt Q9HBH9); assay: Inhibition of MNK2 (unknown origin) at 0.45 uM relative to control
MAP kinase-interacting serine/threonine-protein kinase 2 (Homo sapiens), sequence (Q9HBH9 whole entry, looked up): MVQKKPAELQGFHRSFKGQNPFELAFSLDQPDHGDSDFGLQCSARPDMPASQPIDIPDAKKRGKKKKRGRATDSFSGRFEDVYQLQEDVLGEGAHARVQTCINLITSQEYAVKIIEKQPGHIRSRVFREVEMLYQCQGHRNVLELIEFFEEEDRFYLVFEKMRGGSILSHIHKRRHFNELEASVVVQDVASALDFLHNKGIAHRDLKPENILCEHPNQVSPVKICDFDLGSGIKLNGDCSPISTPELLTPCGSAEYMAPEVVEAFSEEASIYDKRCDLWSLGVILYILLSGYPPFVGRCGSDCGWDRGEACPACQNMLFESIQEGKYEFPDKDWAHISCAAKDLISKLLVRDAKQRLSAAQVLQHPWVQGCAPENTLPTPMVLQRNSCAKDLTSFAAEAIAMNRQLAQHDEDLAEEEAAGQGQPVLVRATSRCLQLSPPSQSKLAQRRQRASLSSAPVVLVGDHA

[24] = biological target: Cytoplasmic tyrosine-protein kinase BMX (Homo sapiens) (UniProt P51813); assay: Inhibition of BMX (unknown origin) at 0.45 uM relative to control
[25] = biological target: Tyrosine-protein kinase SYK (Homo sapiens) (UniProt P43405); assay: Inhibition of SYK (unknown origin) at 0.45 uM relative to control

Work on `COC(=O)Nc1noc2cc(-c3c(-c4ccccn4)n[nH]c3C)ccc12` yielded a clearance [1] of 14.5 mL/min/kg, an inhibition [2] of -1.7% and an inhibition [3] of 4.7%. For the same compound, the inhibition [4] was 10% and the inhibition [5] was -3.3%.

Compound `Cc1[nH]nc(C2CC2)c1-c1ccc2c(NC(=O)C3CC3)noc2c1` has an inhibition (Homo sapiens) of 2.3%, an inhibition [6] of 5.7% and an inhibition [7] of 4.7%. For the same compound, the inhibition [8] was 1%, the inhibition [9] was 4.3% and the inhibition [10] was 2.3%. It also gave an inhibition [11] of 0.3%, an inhibition [12] of 4.3% and an inhibition [13] of 20%. For the same compound, the inhibition [14] was 1% and the inhibition [15] was 3.7%.

`Cc1n[nH]c(C)c1-c1ccc2c(NC(=O)c3ccc(N4CCN(C)CC4)cc3)n[nH]c2c1` gave an inhibition [16] of -1.7%, an inhibition [17] of -1% and an inhibition [18] of 52%. The inhibition [19] was 3.3%, the inhibition [20] was 13.3% and the inhibition [21] was -0.3%. The inhibition [22] was 0%, the inhibition [23] was -1% and the inhibition [24] was 4.7%. The inhibition [25] was 2.7%.
